Source: ChEMBL document CHEMBL1671645, “Pharmacokinetics and absorption of posaconazole oral suspension under various gastric conditions in healthy volunteers” (Antimicrob Agents Chemother, 2009)

Tests used:
[1] = AUC in healthy human at 400 mg administered as single dose suspension coadministered with nutritional supplement; type: ADME, organism-based; conditions: plasma
Procedure, shortened: (§1)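 A three-way crossover in 13 healthy subjects gave one 400 mg oral suspension dose with a nutritional supplement, either alone, with metoclopramide 10 mg orally three times daily on the day before and the day of dosing, or with a single 4 mg dose of loperamide. Plasma was taken 0–168 h for LC-MS/MS. Analysis was noncompartmental.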

[2] = AUC in healthy human at 400 mg administered as single dose suspension coadministered with nutritional supplement and 10 mg metoclopramide; type: ADME, organism-based; conditions: plasma; procedure, shortened: as §1
[3] = Tmax in fasted healthy human at 400 mg administered as single dose suspension coadministered with acidic carbonated beverage; type: ADME, organism-based; conditions: in vivo
Procedure, shortened: (§2)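 Single oral suspension dose in fasting healthy volunteers, alone, with 12 oz ginger ale, after esomeprazole 40 mg once each morning days −2 to 1, or both; four-way crossover, 7–10-day washout. EDTA plasma 0–168 h. LC-MS/MS (LLOQ 5.00 ng/ml). t1/2 = ln(2)/K from terminal log-linear regression; Tmax median.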

[4] = Tmax in healthy human at 200 mg QID, po administered as suspension for 7 days coadministered with nutritional supplement; type: ADME, organism-based; conditions: in vivo
Procedure, shortened: (§3)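 Healthy volunteers given oral suspension (40 mg/ml) for 7 days, fasted or with nutritional supplement (Boost); four-way crossover, 14–21-day washout, nonfat snacks ≤800 cal/day allowed. On day 7 only the morning dose was given; plasma sampled predose to 168 h after it. LC-MS/MS (LLOQ 5.00 ng/ml). t1/2 = ln(2)/K from log-linear terminal slope; Tmax as median.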

[5] = Tmax in fasted healthy human at 400 mg administered as single dose suspension; type: ADME, organism-based; conditions: in vivo; procedure, shortened: as §2
[6] = (§4) Apparent total body clearance in fasted healthy human at 400 mg administered as single dose suspension; type: ADME, organism-based; conditions: in vivo
[7] = Apparent total body clearance in fasted healthy human at 400 mg administered as single dose suspension coadministered with acidic carbonated beverage and proton pump inhibitor; type: ADME, organism-based; conditions: in vivo
Procedure, shortened: (§5)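 This was a four-way crossover in 12 healthy subjects with 7–10 day washouts. Each took one fasting 400 mg oral suspension dose, with 12 oz ginger ale and/or esomeprazole 40 mg once each morning on days −2 to 1, with dosing on day 1. Plasma was sampled 0–168 h and measured by LC-MS/MS (LLOQ 5.00 ng/ml). Analysis was noncompartmental, with CL/F = dose/AUC_I and V/F = (CL/F)/K.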

Homo sapiens [8] = assay: Apparent total body clearance in fasted healthy human at 400 mg BID, po administered as suspension for 7 days; type: ADME, organism-based; conditions: in vivo, 168 h
Procedure, shortened: (§6)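 Twelve healthy subjects took oral suspension for 7 days as 400 mg BID or 200 mg QID, either fasting or with a Boost-type nutritional supplement, in a crossover with 14–21 day washouts. Nonfat snacks of 800 cal/day or less were allowed. Plasma was sampled 0–168 h after the day-7 morning dose only and analysed by LC-MS/MS. AUC is AUC_τ, normalized to dose.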

Homo sapiens [9] = assay: Apparent total body clearance in healthy human at 400 mg BID, po administered as suspension for 7 days coadministered with nutritional supplement; type: ADME, organism-based; conditions: in vivo, 168 h; procedure, shortened: as §6
[10] = as §4; type: ADME, organism-based; conditions: in vivo; remark: listed apart in the source
[11] = Apparent total body clearance in fasted healthy human at 400 mg administered as single dose suspension after consumption of high fat meal; type: ADME, organism-based; conditions: in vivo
Procedure, shortened: (§7)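 In a crossover of 12 healthy subjects, each took a single 400 mg oral suspension dose 5 min before, midway through (about 10 min into a 20-min meal), or 20 min after a high-fat meal of about 50 g fat. Plasma was drawn 0–168 h and measured by LC-MS/MS. Parameters are noncompartmental, with AUC to the last measurable time.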

[12] = Apparent total body clearance in healthy human at 400 mg administered as single dose suspension coadministered with nutritional supplement; type: ADME, organism-based; conditions: in vivo; procedure, shortened: as §1
[13] = Half life in fasted healthy human at 400 mg BID, po administered as suspension for 7 days; type: ADME, organism-based; conditions: in vivo; procedure, shortened: as §3
[14] = Apparent volume of distribution in fasted healthy human at 400 mg administered as single dose suspension coadministered with acidic carbonated beverage; type: ADME, organism-based; conditions: in vivo, read-out: Vc/F; procedure, shortened: as §5
Homo sapiens [15] = assay: Toxicity in healthy human assessed as adverse events at 400 mg administered as single dose suspension coadministered with acidic carbonated beverage; type: organism-based; conditions: in vivo
Procedure, shortened: (§8)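 Healthy volunteers monitored for adverse events, vital signs, clinical laboratory values and 12-lead ECG. Adverse events tabulated by body system or organ class and severity and summarized by treatment across the crossover regimens.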

Homo sapiens [16] = assay: Toxicity in healthy human assessed as adverse events at 400 mg BID, po administered as suspension for 7 days; type: organism-based; conditions: in vivo, 168 h; procedure, shortened: as §8
Homo sapiens [17] = assay: Toxicity in healthy human assessed as adverse events at 400 mg administered as single dose suspension after 20 mins after consumption of high fat meal; type: organism-based; conditions: in vivo; procedure, shortened: as §8
Homo sapiens [18] = assay: Toxicity in healthy human assessed as dizziness at 400 mg BID, po administered as suspension for 7 days; type: organism-based; conditions: in vivo, 168 h
Procedure, shortened: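 Healthy volunteers (n = 12) took oral posaconazole suspension (40 mg/ml) for 7 days in a four-way randomized crossover with a 14- to 21-day washout. Subjects stayed fasted throughout, with nonfat snacks up to 800 cal/day allowed. Where given, Boost was taken with each dose. Safety covered adverse events, vital signs, clinical labs and 12-lead ECG, with AEs tabulated by body system and severity per treatment.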

Homo sapiens [19] = assay: Toxicity in healthy human assessed as dizziness at 200 mg QID, po administered as suspension for 7 days; type: organism-based; conditions: in vivo, 168 h; procedure, shortened: as §8
Homo sapiens [20] = assay: Toxicity in healthy human assessed as dizziness at 200 mg QID, po administered as suspension for 7 days coadministered with nutritional supplement; type: organism-based; conditions: in vivo, 168 h
Procedure, shortened: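 Healthy volunteers (n = 12) took oral posaconazole suspension (40 mg/ml) with Boost at each dose for 7 days in a four-way randomized crossover with a 14- to 21-day washout. Subjects stayed fasted throughout, with nonfat snacks up to 800 cal/day allowed. Safety covered adverse events, vital signs, clinical labs and 12-lead ECG, with AEs tabulated by body system and severity per treatment.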

Homo sapiens [21] = assay: Toxicity in healthy human assessed as asthenia at 200 mg QID, po administered as suspension for 7 days coadministered with nutritional supplement; type: organism-based; conditions: in vivo, 168 h; procedure, shortened: as §8
Homo sapiens [22] = assay: Toxicity in healthy human assessed as fatigue at 400 mg administered as single dose suspension coadministered with nutritional supplement and 4 mg loperamide as two 2 mg tablets; type: organism-based; conditions: in vivo
Procedure, shortened: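 Three-way randomized crossover in 13 healthy volunteers with a 7- to 10-day washout. Each period was one 400-mg oral posaconazole suspension dose with a nutritional supplement. Metoclopramide 10 mg was given orally three times daily on the day before and the day of dosing; loperamide was a single 4 mg. Safety was assessed from adverse events, tabulated by body system and severity per treatment.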

[23] = Cmax in plasma in hematopoietic stem cell transplant recipient human with GVHD and diarrhea; type: ADME, organism-based
[24] = Cmax in fasted healthy human plasma at 400 mg administered as single dose suspension; type: ADME, organism-based; set-up: dose 400 mg
[25] = Cmax in healthy human plasma at 400 mg BID, po administered as suspension for 7 days coadministered with nutritional supplement; type: ADME, organism-based; set-up: dose 400 mg, route oral; procedure, shortened: as §6
[26] = Cmax in healthy human plasma at 200 mg QID, po administered as suspension for 7 days coadministered with nutritional supplement; type: ADME, organism-based; set-up: dose 200 mg, route oral; procedure, shortened: as §6
[27] = Cmax in fasted healthy human plasma at 400 mg administered as single dose suspension 5 mins before consumption of high fat meal; type: ADME, organism-based; set-up: dose 400 mg; procedure, shortened: as §7
[28] = Cmax in fasted healthy human plasma at 400 mg administered as single dose suspension after consumption of high fat meal; type: ADME, organism-based; set-up: dose 400 mg; procedure, shortened: as §7
[29] = Cmax in healthy human plasma at 400 mg administered as single dose suspension coadministered with nutritional supplement; type: ADME, organism-based; set-up: dose 400 mg; procedure, shortened: as §1

For `CC[C@@H]([C@H](C)O)n1ncn(-c2ccc(N3CCN(c4ccc(OC[C@@H]5CO[C@@](Cn6cncn6)(c6ccc(F)cc6F)C5)cc4)CC3)cc2)c1=O` [POSACONAZOLE], the AUC [1] was 8960 ng·h/mL, the AUC [2] was 7390 ng·h/mL and the Tmax [3] was 4 h. For the same compound, the Tmax [4] was 4 h, the Tmax [5] was 5 h and the CL/F [6] was 1390 mL/min. For the same compound, the CL/F [7] was 1620 mL/min, the CL/F (Homo sapiens [8]) was 54.6 L/h and the CL/F (Homo sapiens [9]) was 33.9 L/h. It also gave a CL/F [10] of 1830 mL/min, a CL/F [11] of 395 mL/min and a CL/F [12] of 823 mL/min. The half-life [13] was 25.7 h, the Vd/F [14] was 1840 L and the Activity (Homo sapiens [15]) was 25%. The Activity (Homo sapiens [16]) was 75%, the Activity (Homo sapiens [17]) was 25% and the Activity (Homo sapiens [18]) was 33%. For the same compound, the Activity (Homo sapiens [19]) was 33%, the Activity (Homo sapiens [20]) was 33% and the Activity (Homo sapiens [21]) was 25%. For the same compound, the Activity (Homo sapiens [22]) was 15%, the Cmax [23] was 623 ng/mL and the Cmax [24] was 151 ng/mL. It also gave a Cmax [25] of 1590 ng/mL, a Cmax [26] of 2160 ng/mL and a Cmax [27] of 274 ng/mL. It also gave a Cmax [28] of 544 ng/mL and a Cmax [29] of 303 ng/mL.
